Data on 18 compounds can be found in ChEMBL document CHEMBL1949539, “Synthesis and antikinetoplastid activity of a series of N,N'-substituted diamines” (Bioorg Med Chem Lett, 2012).

Data set [1] relates to Vero. Put plainly: Cytotoxicity against african green monkey Vero cells at 4.76 ug/ml after 48 hrs by neutral red assay. In kind it is cell-based. Particulars: chlorocebus sabaeus.
The next data set deals with Trypanosoma brucei. Put plainly: Antitrypanosomal activity against Trypanosoma brucei MITat 427 clone 221a trypomastigotes after 3 days by alamar blue assay. Type of data set: functional, organism-based. The following applies: 72 h.
Data set [2] in a line: Selectivity ratio of IC50 for african green monkey Vero cells to IC50 for Trypanosoma brucei MITat 427 clone 221a trypomastigotes. In kind it is ADME, cell-based. The following applies: read-out: Ratio IC50. A digest of the protocol: (§1)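 Selectivity index was calculated as the IC50 in Vero cells divided by the IC50 in the parasite.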
A further data set has as its system Leishmania donovani. Put plainly: Antileishmanial activity against Leishmania donovani S1 promastigotes after 72 hrs by alamar blue assay. Type of data set: functional, organism-based. Particulars: S1, 72 h. (In general: The colour change of resazurin is a common sign of viable cells or microbes.)
A further data set concerns Trypanosoma cruzi. Put plainly: Antitrypanosomal activity against Trypanosoma cruzi clone CL-Brener epimastigotes after 14 days by alamar blue assay. Type of data set: functional, organism-based. The following applies: 336 h.
The nature of data set [3]: Selectivity ratio of IC50 for african green monkey Vero cells to IC50 for Leishmania donovani S1 promastigotes. Type of data set: ADME, cell-based. The following applies: Vero cells versus Leishmania donovani S1 promastigotes, read-out: Ratio IC50. In a few lines:
as §1

The subject of data set [4] is Vero. Put plainly: Cytotoxicity against african green monkey Vero cells after 48 hrs by neutral red assay. In kind it is cell-based. The following applies: chlorocebus sabaeus.
Data set [5] can be described thus: Selectivity ratio of IC50 for african green monkey Vero cells to IC50 for Trypanosoma cruzi clone CL-Brener epimastigotes. The following applies: read-out: Ratio IC50. In kind it is ADME, cell-based. In a few lines:
as §1

In general, IC50 refers to the concentration that inhibits the measured activity by half. On to `c1ccc(CNCCCNCc2ccccc2)cc1`, for which the Activity result with Vero [1] is given as “Non-toxic”. Moreover, the values for the IC50 in the data set on Trypanosoma brucei, with Leishmania donovani and in the data set with Trypanosoma cruzi were 6450 nM, 11000 nM and > 10000 nM, respectively. Moreover, the selectivity ratio is > 3 in data set [2] and > 27 in data set [3].
For the compound `COc1ccc(CNCCCNCc2ccc(OC)cc2)cc1`, the Activity result in the data set with Vero [1] is recorded as “Non-toxic”. Also, the IC50 in the data set on Trypanosoma brucei was 2040 nM; with Leishmania donovani, 1240 nM; in the data set on Trypanosoma cruzi, > 10000 nM. The selectivity ratio in data set [2] was > 7; in data set [3], > 12.
For the compound `COc1ccc(CNCCCCCCNCc2ccc(OC)cc2)cc1`, the IC50 is 8320 nM in the data set with Vero [4], 220 nM in the data set on Trypanosoma brucei, 6730 nM with Leishmania donovani and > 10000 nM in the data set with Trypanosoma cruzi. Besides, the selectivity ratio in data set [2] was 60; in data set [3] it was 2.
As for `COc1ccc(CNCCCCCCCCNCc2ccc(OC)cc2)cc1`, the Activity result in the data set on Vero [1] is listed as “Non-toxic”. Moreover, the half-inhibitory concentration (IC50) in the data set on Trypanosoma brucei is 5500 nM; in the data set on Leishmania donovani, 1560 nM; in the data set on Trypanosoma cruzi, > 10000 nM. Further, the selectivity ratio in data set [2] is > 2; in data set [3] it was > 5.
As to `COc1ccc(CNCCCCCCCCCCNCc2ccc(OC)cc2)cc1`, in the data set on Vero [1], the Activity result is “Non-toxic”. In addition, the figures for the half-maximal inhibitory concentration (IC50) with Trypanosoma brucei, in the data set with Leishmania donovani and in the data set with Trypanosoma cruzi were > 10000 nM, 1450 nM and 2300 nM, respectively. In addition, the figures for the selectivity ratio in data set [5] and in data set [3] were > 5 and > 8, respectively.
On to `COc1ccc(CNCCCNCc2ccc(OC)c(O)c2)cc1O`, for which, in the data set with Vero [1], the Activity result was “Non-toxic”. The IC50 in the data set with Trypanosoma brucei was > 10000 nM; with Leishmania donovani it was > 100000 nM; with Trypanosoma cruzi, > 10000 nM.
For the compound `COc1ccc(CNCCCCNCc2ccc(OC)c(O)c2)cc1O`, the Activity entry in the data set on Vero [1] is given as “Non-toxic”. For the same compound, the IC50 was > 10000 nM with Trypanosoma brucei, > 100000 nM in the data set on Leishmania donovani and > 10000 nM with Trypanosoma cruzi.
As to `COc1ccc(CNCCCCCCNCc2ccc(OC)c(O)c2)cc1O`, the Activity entry in the data set on Vero [1] was “Non-toxic”. For the same compound, the concentration for half-maximal inhibition (IC50) in the data set on Trypanosoma brucei is > 10000 nM; in the data set with Leishmania donovani it was 43800 nM; in the data set with Trypanosoma cruzi, > 10000 nM. Moreover, the selectivity ratio in data set [3] is > 0.3.
With `COc1ccc(CNCCCCCCCCNCc2ccc(OC)c(O)c2)cc1O`, the Activity result in the data set on Vero [1] was “Non-toxic”. Moreover, the IC50 was 5500 nM with Trypanosoma brucei, 44400 nM with Leishmania donovani and > 10000 nM with Trypanosoma cruzi. The values for the selectivity ratio in data set [2] and in data set [3] were > 2 and > 0.3, respectively.
Regarding `COc1ccc(CNCCCCCCCCCCNCc2ccc(OC)c(O)c2)cc1O`, in the data set on Vero [1], the Activity entry is recorded as “Non-toxic”. The half-inhibitory concentration (IC50) in the data set on Trypanosoma brucei was 960 nM; with Leishmania donovani, 4500 nM; in the data set with Trypanosoma cruzi it was > 10000 nM. Also, the selectivity ratio in data set [2] was > 11; in data set [3], > 2.
Turning to `COc1cc(CNCCCNCc2ccc(OCc3ccccc3)c(OC)c2)ccc1OCc1ccccc1`, the IC50 with Vero [4] is 6650 nM; with Trypanosoma brucei, 190 nM; in the data set with Leishmania donovani, 230 nM; in the data set on Trypanosoma cruzi, 810 nM. Moreover, the figures for the selectivity ratio in data set [2], in data set [5] and in data set [3] were 35, 8 and 29, respectively.
As to `COc1cc(CNCCCCNCc2ccc(OCc3ccccc3)c(OC)c2)ccc1OCc1ccccc1`, the IC50 was 2700 nM in the data set on Vero [4], 170 nM in the data set with Trypanosoma brucei, 240 nM in the data set with Leishmania donovani and 730 nM in the data set with Trypanosoma cruzi. Also, the selectivity ratio in data set [2] stood at 52; in data set [5], 12; in data set [3], 37.
Turning to `COc1cc(CNCCCCCCNCc2ccc(OCc3ccccc3)c(OC)c2)ccc1OCc1ccccc1`, in the data set with Vero [1], the Activity entry is on record as “Non-toxic”. The figures for the IC50 in the data set on Trypanosoma brucei, with Leishmania donovani and with Trypanosoma cruzi were 190 nM, 210 nM and 740 nM, respectively. For the same compound, the results for the selectivity ratio in data set [2], in data set [5] and in data set [3] were > 44, > 11 and > 40, respectively.
Turning to `COc1cc(CNCCCCCCCCNCc2ccc(OCc3ccccc3)c(OC)c2)ccc1OCc1ccccc1`, the IC50 in the data set on Vero [4] was found to be 2700 nM; in the data set on Trypanosoma brucei, 190 nM; in the data set with Leishmania donovani, 220 nM; with Trypanosoma cruzi, 820 nM. Also, the values for the selectivity ratio in data set [2], in data set [5] and in data set [3] were 24, 6 and 21, respectively.
For the compound `COc1cc(CNCCCCCCCCCCNCc2ccc(OCc3ccccc3)c(OC)c2)ccc1OCc1ccccc1`, in the data set with Vero [1], the Activity entry is recorded as “Non-toxic”. Moreover, the values for the IC50 in the data set with Trypanosoma brucei, in the data set with Leishmania donovani and in the data set on Trypanosoma cruzi were 110 nM, 1200 nM and 800 nM, respectively. Further, the selectivity ratio was > 67 in data set [2], > 10 in data set [5] and > 6 in data set [3].
In the case of `COc1ccc(CNCCCCNCc2ccc(OC)cc2)cc1`, in the data set on Vero [1], the Activity result is “Non-toxic”. Besides, the IC50 in the data set with Trypanosoma brucei is 3200 nM; in the data set on Leishmania donovani, 8520 nM; in the data set with Trypanosoma cruzi it was > 10000 nM. Besides, the selectivity ratio was > 5 in data set [2] and > 2 in data set [3].
In the data set on Leishmania donovani, `C[C@@H]1[C@H](O)[C@@H](C)/C=C/C=C/C=C/C=C/C=C/C=C/C=C/[C@H](O[C@@H]2O[C@H](C)[C@@H](O)[C@H](N)[C@@H]2O)C[C@@H]2O[C@](O)(C[C@@H](O)C[C@@H](O)[C@H](O)CC[C@@H](O)C[C@@H](O)CC(=O)O[C@H]1C)C[C@H](O)[C@H]2C(=O)O` [AMPHOTERICIN B] had an IC50 of 320 nM.
For `CC1CS(=O)(=O)CCN1/N=C/c1ccc([N+](=O)[O-])o1` (centres undefined) [NIFURTIMOX], the values for the IC50 in the data set on Trypanosoma brucei and in the data set with Trypanosoma cruzi were 1700 nM and 2100 nM, respectively.
